Measured values: ChEMBL document CHEMBL1153325, “Morpholine containing CB2 selective agonists” (Bioorg Med Chem Lett, 2009)
Calls of active or inactive are those of the source. The rule behind the calls is not given here.

How the values were obtained:
Cannabinoid receptor 2 [1] = target: T1, Cannabinoid receptor 2 (Homo sapiens, UniProt P34972); test: Inverse agonist activity at human CB2 receptor expressed in CHO cells assessed as change in forskolin-induced cAMP release; format: functional, cell-based; details: filed as inverse agonist
T1 sequence (P34972 whole entry): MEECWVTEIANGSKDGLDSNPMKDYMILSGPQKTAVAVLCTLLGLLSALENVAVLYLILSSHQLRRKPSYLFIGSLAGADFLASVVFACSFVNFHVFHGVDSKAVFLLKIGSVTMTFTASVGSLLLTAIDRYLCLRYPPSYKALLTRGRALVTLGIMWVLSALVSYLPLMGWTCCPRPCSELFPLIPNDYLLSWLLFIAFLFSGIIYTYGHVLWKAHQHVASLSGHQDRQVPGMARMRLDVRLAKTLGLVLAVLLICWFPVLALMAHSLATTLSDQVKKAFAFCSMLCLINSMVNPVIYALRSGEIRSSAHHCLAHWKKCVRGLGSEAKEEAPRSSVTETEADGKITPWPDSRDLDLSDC
Summary of the method: (§1)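 CHO cells stably expressing human CB2, 5000 cells/well, incubated overnight at 37 °C. Compounds added in stimulation buffer with 1 mM IBMX, 0.25% BSA and forskolin, 30 min at 37 °C. cAMP read after lysis with a commercial kit. 100% is set by forskolin-stimulated cAMP versus the level under 200 nM CP-55940. Efficacy is relative to CP-55940, which is run twice per plate. EC50 from a four-parameter logistic fit. Each compound tested in triplicate, at least three times; mean reported.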

Cannabinoid receptor 2 [2] = target: T1, Cannabinoid receptor 2; test: Agonist activity at human CB2 receptor expressed in CHO cells assessed as inhibition of forskolin-induced cAMP release relative to CP-55940; format: functional, cell-based; summary of the method: as §1
Homo sapiens = organism: Homo sapiens; test: Selectivity ratio of EC50 for human CB1 receptor to EC50 for human CB2 receptor
Summary of the method: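 Inhibition is normalised to 200 nM CP-55940. EC50 from a four-parameter logistic fit. Each compound tested in triplicate, at least three times.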

Cannabinoid receptor 2 [3] = target: T1, Cannabinoid receptor 2; test: Agonist activity at human CB2 receptor expressed in CHO cells assessed as inhibition of forskolin-induced cAMP release; format: functional, cell-based; summary of the method: as §1
Mus musculus [4] = test: Antiinflammatory activity in BALB/c mouse assessed as inhibition of zymosan-induced paw edema at 30 mg/kg, po administered 60 mins before zymosan challenge measured after 3 hrs relative to control; format: functional; parameters: scale not given: the % may be the effect or the level left
Summary of the method: (§2)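 Male Balb/c mice, 6–10 weeks old. Compound given orally in 95% PEG400/5% Tween 80 about 60 min before 0.5% zymosan in 0.9% saline, injected dorsal metatarsally into each hind paw. Paw volume measured by water plethysmometry before challenge and 3 h after. Inhibition of swelling is relative to vehicle-dosed mice, six per group.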

Cannabinoid receptor 2 [5] = target: T1, Cannabinoid receptor 2; test: Displacement of [3H]CP-55940 form human CB2 receptor transfected in HEK cells; format: cell-based, HEK293
Summary of the method: (§3)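 Compounds tested at 1×10^-5 to 1×10^-10 M. Competition with [³H]-CP55940 or [³H]-Win55212 at 4 nM final. IC50 is 50% inhibition of specific binding, from a four-parameter logistic fit.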

Cannabinoid receptor 2 [6] = target: T1, Cannabinoid receptor 2; test: Displacement of [3H]Win55212 form human CB2 receptor transfected in HEK cells; format: cell-based, HEK293; summary of the method: as §3
Cannabinoid receptor 2 [7] = target: T1, Cannabinoid receptor 2; test: Displacement of [3H]CP-55940 form human CB2 receptor transfected in HEK cells at 50 nM; format: cell-based; details: HEK293
Mus musculus [8] = test: Antiinflammatory activity in BALB/c mouse assessed as inhibition of zymosan-induced paw edema at 100 mg/kg, po administered 60 mins before zymosan challenge measured after 3 hrs relative to control; format: functional; parameters: scale not given: the % may be the effect or the level left; summary of the method: as §2

| Structure (SMILES) | Efficacy (Cannabinoid receptor 2 [2]) [%] | Ratio EC50 (Homo sapiens) | EC50 (Cannabinoid receptor 2 [3]) [nM] | further results |
| --- | --- | --- | --- | --- |
| FC(F)(F)c1ccccc1-c1ccc(CN2CCO[C@H](c3ccccc3)C2)cc1 | – | – | – | Activity (Cannabinoid receptor 2 [1]): Inverse agonist |
| Clc1cccc(Nc2ccc(CN3CCO[C@@H](c4ccccc4)C3)cn2)c1 | 80 | > 100 | 200 | – |
| Clc1ccccc1-c1ccc(CN2CCO[C@@H](c3ccccc3)C2)cc1 | 51 | 306 | 25 | – |
| Cc1ccc(Nc2ccc(CN3CCO[C@@H](c4ccccc4)C3)cn2)cc1 | 80 | > 200 | 100 | – |
| FC(F)(F)c1ccccc1-c1ccc(CN2CCCC(c3ccccc3)C2)cc1 (racemic) | 57 | 195 | 30 | – |
| Clc1cccc(-c2ccc(CN3CCO[C@@H](c4ccccc4)C3)cc2)c1Cl | 77 | 960 | 6 | Activity (Mus musculus [4]): 54%; Ki (Cannabinoid receptor 2 [5]): 312 nM; Ki (Cannabinoid receptor 2 [6]): 104 nM |
| O=C(NCC1CCOCC1)c1cnc(Nc2ccc(Cl)cc2Cl)nc1C(F)(F)F [GW842166X] | 90 | > 60 | 350 | Ki (Cannabinoid receptor 2 [5]): > 5000 nM; Ki (Cannabinoid receptor 2 [6]): > 10000 nM |
| Cc1ccc(Cl)c(-c2ccc(CN3CCO[C@@H](c4ccccc4)C3)cc2)c1 | 73 | 781 | 3 | – |
| c1ccc(Oc2ccc(CN3CCO[C@@H](c4ccccc4)C3)cc2)cc1 | 100 | – | 15000 | – |
| CC(C)c1ccc(Nc2ccc(CN3CCO[C@@H](c4ccccc4)C3)cn2)cc1 | – | – | > 20000 | – |
| FC(F)(F)c1ccccc1-c1ccc(CN2CCO[C@@H](c3ccccc3)C2)cc1 | 50 | 250 | 40 | – |
| c1ccc(Nc2ccc(CN3CCO[C@@H](c4ccccc4)C3)cn2)cc1 | 70 | > 150 | 140 | – |
| c1ccc(-c2ccc(Nc3ccc(CN4CCO[C@@H](c5ccccc5)C4)cn3)cc2)cc1 | – | – | > 20000 | – |
| c1ccc(Nc2ccc(CN3CCO[C@@H](c4ccccc4)C3)cc2)cc1 | 60 | > 30 | 615 | – |
| Clc1ccccc1Nc1ccc(CN2CCO[C@@H](c3ccccc3)C2)cn1 | 80 | 250 | 30 | – |
| FC(F)(F)c1ccccc1-c1ccc(CN2CCOC(c3ccccc3)C2)cc1 (racemic) | 50 | > 60 | 330 | – |
| Clc1ccc(Nc2ccc(CN3CCO[C@@H](c4ccccc4)C3)cn2)cc1Cl | 80 | > 400 | 50 | – |
| Clc1cccc(Nc2ccc(CN3CCO[C@@H](c4ccccc4)C3)cn2)c1Cl | 70 | > 10 | 1600 | – |
| CN(Cc1ccc(-c2ccccc2C(F)(F)F)cc1)CC(O)c1ccccc1 (racemic) | 95 | 120 | 2 | Activity (Cannabinoid receptor 2 [7]): Active |
| Clc1ccc(Nc2ccc(CN3CCO[C@@H](c4ccccc4)C3)cn2)cc1 | 80 | > 670 | 30 | – |
| Fc1ccc(Nc2ccc(CN3CCO[C@@H](c4ccccc4)C3)cn2)cc1 | 70 | – | 35 | – |
| COc1ccc(Nc2ccc(CN3CCO[C@@H](c4ccccc4)C3)cn2)cc1 | 90 | > 310 | 65 | – |
| N#Cc1ccccc1-c1ccc(CN2CCO[C@@H](c3ccccc3)C2)cc1 | 56 | 715 | 3 | – |
| CN(C)c1ccc(Nc2ccc(CN3CCO[C@@H](c4ccccc4)C3)cn2)cc1 | – | – | > 20000 | – |
| Clc1ccc(Nc2ccc(CN3CCO[C@@H](c4ccccc4)C3)cn2)c(Cl)c1 | 100 | > 2000 | 10 | Activity (Mus musculus [8]): 85%; Ki (Cannabinoid receptor 2 [5]): > 10000 nM; Ki (Cannabinoid receptor 2 [6]): 2650 nM |
